Assay results reported in ChEMBL document CHEMBL3994609, “Model-Based Discovery of Synthetic Agonists for the Zn2+-Sensing G-Protein-Coupled Receptor 39 (GPR39) Reveals Novel Biological Functions” (J Med Chem, 2017).
Activity calls are given as the source filed them. The rule behind the calls is not given here.

Columns and labels:
[1] = target: T1, G-protein coupled receptor 39 (Homo sapiens, UniProt O43194); test: (§1) Agonist activity at human GPR39 expressed in HEK293 cells co-expressing Galphaq assessed as myo-[2-3H]inositol phosphate accumulation measured after 75 mins by scintillation proximity assay; assay type: functional, cell-based
T1 sequence (O43194 whole entry): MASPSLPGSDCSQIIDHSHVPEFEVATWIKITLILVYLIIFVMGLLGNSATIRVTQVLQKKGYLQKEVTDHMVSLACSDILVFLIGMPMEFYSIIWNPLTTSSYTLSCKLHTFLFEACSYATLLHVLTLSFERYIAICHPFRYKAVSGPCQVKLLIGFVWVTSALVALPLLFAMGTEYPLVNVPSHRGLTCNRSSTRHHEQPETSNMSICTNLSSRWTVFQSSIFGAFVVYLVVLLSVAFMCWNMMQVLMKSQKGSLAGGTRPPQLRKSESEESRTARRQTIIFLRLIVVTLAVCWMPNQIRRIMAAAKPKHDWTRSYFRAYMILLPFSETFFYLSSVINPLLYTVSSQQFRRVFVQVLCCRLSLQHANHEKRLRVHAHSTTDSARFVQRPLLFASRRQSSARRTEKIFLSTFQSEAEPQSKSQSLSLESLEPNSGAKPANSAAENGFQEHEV

[2] = target: T1, G-protein coupled receptor 39; test: Agonist activity at human GPR39 expressed in HEK293 cells co-expressing Galphaq assessed as myo-[2-3H]inositol phosphate accumulation in presence of 10 uM Zn2+ measured after 75 mins by scintillation proximity assay; assay type: functional, cell-based
[3] = target: T2, G-protein coupled receptor 39 (Homo sapiens) (UniProt O43194); test: Agonist activity at human GPR39 expressed in HEK293 cells co-expressing Galphaq assessed as myo-[2-3H]inositol phosphate accumulation in presence of 100 nM Zn2+ measured after 75 mins by scintillation proximity assay; assay type: functional, cell-based
T2 sequence (whole entry): T1 sequence (O43194 whole entry)

[4] = target: T2, G-protein coupled receptor 39 (Homo sapiens); test: as §1; assay type: functional, cell-based
[5] = target: T2, G-protein coupled receptor 39 (Homo sapiens); test: Agonist activity at human GPR39 expressed in HEK293 cells co-expressing Galphaq assessed as myo-[2-3H]inositol phosphate accumulation in presence of 10 uM Zn2+ measured after 75 mins by scintillation proximity assay relative to zinc; assay type: functional, cell-based
[6] = Intrinsic clearance in human liver microsomes assessed per mg protein at 3 uM measured after 45 mins by LC-MS/MS analysis; assay type: ADME, microsome; conditions: read-out: CLH
[7] = Half life in human liver microsomes at 3 uM measured by LC-MS/MS analysis; assay type: ADME, microsome
Pancreatic islet = test: Induction of glucose-stimulated insulin release in mouse pancreatic islets at 1 uM pretreated for 24 hrs followed by glucose addition measured after 30 mins; assay type: functional, cell-based
Summary of the method: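 Islets isolated from GPR39-deficient mice and wild-type littermates on five independent days, 2 to 3 mice per day; insulin secretion measured with vehicle or 1 μM compound.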

[8] = target: T3, G-protein coupled receptor 39 (Mus musculus, UniProt Q5U431); test: Agonist activity at mouse GPR39 expressed in HEK293 cells co-expressing Galphaq assessed as myo-[2-3H]inositol phosphate accumulation measured after 75 mins by scintillation proximity assay; assay type: functional, cell-based
T3 sequence (Q5U431 whole entry): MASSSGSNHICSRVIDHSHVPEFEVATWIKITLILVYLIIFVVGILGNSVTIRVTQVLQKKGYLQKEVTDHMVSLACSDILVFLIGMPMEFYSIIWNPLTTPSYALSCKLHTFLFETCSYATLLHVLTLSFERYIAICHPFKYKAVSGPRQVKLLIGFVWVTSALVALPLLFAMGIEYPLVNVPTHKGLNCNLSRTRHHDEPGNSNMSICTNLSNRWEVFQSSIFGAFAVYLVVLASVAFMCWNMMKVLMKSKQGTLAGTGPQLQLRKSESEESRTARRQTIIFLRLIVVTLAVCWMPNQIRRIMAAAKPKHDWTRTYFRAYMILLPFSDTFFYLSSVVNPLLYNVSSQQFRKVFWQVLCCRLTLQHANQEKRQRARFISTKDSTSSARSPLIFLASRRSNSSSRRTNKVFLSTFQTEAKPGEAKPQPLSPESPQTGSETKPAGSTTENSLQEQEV

| SMILES | EC50 [1] [nM] | EC50 [2] [nM] | also measured |
| --- | --- | --- | --- |
| COc1ccc(CCOC2CC(=O)Nc3c2c(C)nn3-c2ncnc3nc[nH]c23)cc1 (stereo not given) | 70 | 2 |  |
| Cc1nn(-c2ncnc3nc[nH]c23)c2c1C(NC(=O)c1ccccc1)CC(=O)N2 (stereo not given) | 158 | 3 |  |
| Cc1nn(-c2ncnc3nc[nH]c23)c2c1C(C(=O)NCc1ccccc1)CC(=O)N2 (stereo not given) | 2930 | 5 |  |
| Cc1nn(-c2ncnc3nc[nH]c23)c2c1C(OC1CCCC1)CC(=O)N2 (stereo not given) | 62 | 2 |  |
| Cc1nn(-c2ncnc3nc[nH]c23)c2c1C(OCCn1nccc1C)CC(=O)N2 (stereo not given) | 1620 | 10 |  |
| Cc1nn(-c2ncnc3nc[nH]c23)c2c1C(OCc1ccccc1Cl)CC(=O)N2 (stereo not given) | 47 | 2 |  |
| Cc1cc(C)nc(-n2nc(C)c3c2NC(=O)CC3c2ccc(F)cc2F)n1 (stereo not given) | > 10000 |  |  |
| Cc1nn(-c2ncnc3nc[nH]c23)c2c1C(OCc1ccc(C(C)C)cc1)CC(=O)N2 (stereo not given) | 1690 | 5 |  |
| Cc1nn(-c2ncnc3nc[nH]c23)c2c1C(OCC(=O)c1ccc(F)cc1)CC(=O)N2 (stereo not given) | 973 | 3 |  |
| Cc1nn(-c2ncnc3nc[nH]c23)c2c1C(OCCn1cccn1)CC(=O)N2 (stereo not given) | 2260 | 16 |  |
| Cc1nn(-c2ncnc3nc[nH]c23)c2c1C(OCCc1ccccc1)CC(=O)N2 (stereo not given) | 40 | 3 |  |
| OCC(O)/C=N/Nc1nc(Nc2ccccc2)nc(Nc2ccccc2)n1 (stereo not given) |  | 750 | Activity [3]: inactive; Activity [4]: inactive; fold change (FC) [5]: 2 |
| Cc1nn(-c2ncnc3nc[nH]c23)c2c1C(OCC(C)C)CC(=O)N2 (stereo not given) | 111 | 4 |  |
| C=CCN1c2c(n(C)c(=O)n(C)c2=O)NC1N/N=C/c1ccc(O)cc1O (stereo not given) |  | 340 | Activity [3]: inactive; Activity [4]: inactive; fold change (FC) [5]: 2 |
| Cc1nn(-c2ncnc3nc[nH]c23)c2c1C(C(=O)NCc1ccc(F)cc1)CC(=O)N2 (stereo not given) | 1220 | 4 |  |
| CCC(C(=O)NC1CC(=O)Nc2c1c(C)nn2-c1ncnc2nc[nH]c12)c1ccccc1 (stereo not given) | 79 | 5 |  |
| Cc1nn(-c2ncnc3nc[nH]c23)c2c1C(C(=O)Nc1ccccc1)CC(=O)N2 (stereo not given) |  | 10 |  |
| Cc1cc(C)n(CCOC2CC(=O)Nc3c2c(C)nn3-c2ncnc3nc[nH]c23)n1 (stereo not given) | 2000 | 16 |  |

| SMILES | EC50 [1] [nM] | EC50 [2] [nM] | also measured |
| --- | --- | --- | --- |
| CCCCCCCCOC1CC(=O)Nc2c1c(C)nn2-c1ncnc2nc[nH]c12 (stereo not given) | 388 | 8 |  |
| Cc1nn(-c2ncnc3nc[nH]c23)c2c1C(NC(=O)Cc1ccccc1)CC(=O)N2 (stereo not given) | 418 | 3 |  |
| Cc1nn(-c2ncnc3nc[nH]c23)c2c1C(c1ccc(OC(C)C)cc1)CC(=O)N2 (stereo not given) | 2700 | 18 | microsomal CLint at 3 µM [6]: 58.3 µL/min/mg; half-life at 3 µM [7]: 24 min; Activity (Pancreatic islet): inactive; EC50 [8]: 380 nM |
| Cc1nn(-c2ncnc3nc[nH]c23)c2c1C(C(=O)NCc1ccc3c(c1)OCO3)CC(=O)N2 (stereo not given) | 791 | 7 |  |
| Cc1nn(-c2ncnc3nc[nH]c23)c2c1C(C(=O)N(C)c1nccs1)CC(=O)N2 (stereo not given) | 3300 | 18 |  |
| Cc1noc(C)c1COC1CC(=O)Nc2c1c(C)nn2-c1ncnc2nc[nH]c12 (stereo not given) |  | 5 |  |
| Cc1nn(-c2ncnc3nc[nH]c23)c2c1C(OC(=O)Cc1ccccc1)CC(=O)N2 (stereo not given) | 381 | 6 |  |
| CC(C)(C)c1cc(C(=O)N/N=C/c2ccc(O)cc2O)[nH]n1 |  | 240 | Activity [3]: inactive; Activity [4]: inactive; fold change (FC) [5]: 2 |
| Cc1nn(-c2ncnc3nc[nH]c23)c2c1C(NC(=O)Cc1cccs1)CC(=O)N2 (stereo not given) | 244 | 3 |  |
| Cc1nn(-c2ncnc3nc[nH]c23)c2c1C(OC(=O)c1ccc(F)cc1)CC(=O)N2 (stereo not given) | 245 | 4 |  |
| C/C(=N\NC(=O)c1cc2ccccc2cc1O)c1ccc(N)cc1 |  | 1100 | Activity [3]: inactive; Activity [4]: inactive; fold change (FC) [5]: 2 |
| Cc1nn(-c2ncnc3nc[nH]c23)c2c1C(OCc1ccc(C#N)cc1)CC(=O)N2 (stereo not given) | 60 | 4 |  |
| Cc1nn(-c2ncnc3nc[nH]c23)c2c1C(OCc1ccccc1F)CC(=O)N2 (stereo not given) | 78 | 4 |  |
| Cc1nn(-c2ncnc3nc[nH]c23)c2c1C(OCc1ccc(Cl)cc1Cl)CC(=O)N2 (stereo not given) | 243 | 4 |  |
| Cc1nn(-c2ncnc3nc[nH]c23)c2c1C(OCc1ccc(F)cc1)CC(=O)N2 (stereo not given) | 126 | 1 |  |
| Cc1nn(-c2ncnc3nc[nH]c23)c2c1C(c1ccc(F)cc1F)CC(=O)N2 (stereo not given) | 460 |  |  |
| Cc1nn(-c2ncnc3nc[nH]c23)c2c1C(OCc1ccccc1C#N)CC(=O)N2 (stereo not given) | 127 | 8 |  |
| Cc1nn(-c2ncnc3nc[nH]c23)c2c1C(C(=O)N(C)c1ccccc1)CC(=O)N2 (stereo not given) | 5220 | 32 |  |
